The values below come from ChEMBL document CHEMBL2375276, “Antibacterial oxazolidinone analogues having a N-hydroxyacetyl-substituted seven-membered [1,2,5]triazepane or [1,2,5]oxadiazepane C-ring unit” (Eur J Med Chem, 2013).

Values after ≈ are worked out from the molar mass of the structure shown.

For the first experiment, the system named is Staphylococcus aureus. In words: Antibacterial activity against methicillin-resistant Staphylococcus aureus SR3637 infected in JCL/ICR mouse systemic infection model assessed as mortality administered as po measured over 7 days. The format is functional. Conditions: 168 h. In a few lines: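 Five-week-old male JCL/ICR mice (20–25 g), five per group. Infected intraperitoneally with 0.5 or 1.0 mL bacterial suspension (about 100× LD50). Oral dosing 1 h post-infection. Mortality followed 7 days; ED50 with 95% confidence limits by logit method.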
With `O=C(CO)N1CCN(c2c(F)cc(N3C[C@H](CNc4ccon4)OC3=O)cc2F)CCN1`, the ED50 (commonly the dose that gives a 50% effect, or the effect in half of the subjects) was found to be 2.83 mg/kg.

For a further experiment, the system named is Staphylococcus aureus. As to the kind of experiment: Antibacterial activity against methicillin-resistant Staphylococcus aureus SR3637 infected in JCL/ICR mouse systemic infection model assessed as mortality administered as iv measured over 7 days. Type of experiment: functional. The settings on record: 168 h. An outline of the steps:
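Five-week-old male JCL/ICR mice (20–25 g), five per group. Infected intraperitoneally with 0.5 or 1.0 mL bacterial suspension (about 100× LD50). Intravenous dosing 1 h post-infection. Mortality followed 7 days; ED50 with 95% confidence limits by logit method.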
In the case of `O=C(CO)N1CCN(c2c(F)cc(N3C[C@H](Cn4ccnn4)OC3=O)cc2F)CCN1`, the ED50 was 1.71 mg/kg.
Consider `O=C(CO)N1CCN(c2c(F)cc(N3C[C@H](CNc4ccon4)OC3=O)cc2F)CCN1`, for which the median effective dose (ED50) came to 2.18 mg/kg.
With `O=C(CO)N1CCN(c2c(F)cc(N3C[C@H](CNc4ccon4)OC3=O)cc2F)CCO1`, the ED50 is above 10 mg/kg.

The next experiment has as its system Staphylococcus aureus. As to the kind of experiment: Antibacterial activity against methicillin-resistant Staphylococcus aureus SR3637 assessed as growth inhibition by CLSI broth microdilution method. Type of experiment: functional.
Conditions: not given
In a few lines: (§1)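 MIC by CLSI broth microdilution in cation-adjusted Mueller-Hinton broth. Lowest concentration inhibiting growth taken as MIC.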
On the technique in general: In broth dilution the organism is exposed to a series of concentrations in liquid medium.
`O=C(CO)N1CCN(c2c(F)cc(N3C[C@H](Cn4ccnn4)OC3=O)cc2F)CCN1`: the MIC was 1 µg/mL (≈ 2.29 µM).
As to `O=C(CO)N1CCN(c2c(F)cc(N3C[C@H](CNc4ccon4)OC3=O)cc2F)CCN1`, the MIC was 0.5 µg/mL (≈ 1.11 µM).
As to `O=C(CO)N1CCN(c2c(F)cc(N3C[C@H](CNc4ccon4)OC3=O)cc2F)CCO1`, the MIC came to 0.25 µg/mL (≈ 0.551 µM).

The subject of a further experiment is Haemophilus influenzae. In words: Antibacterial activity against Haemophilus influenzae SR27914 clinical isolate assessed as growth inhibition by CLSI broth microdilution method. The format is functional.
Conditions: not given
In a few lines: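 MIC by CLSI broth microdilution using Haemophilus test medium.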
Regarding `O=C(CO)N1CCN(c2c(F)cc(N3C[C@H](Cn4ccnn4)OC3=O)cc2F)CCN1`, the MIC worked out at 8 µg/mL (≈ 18.3 µM).
Turning to `O=C(CO)N1CCN(c2c(F)cc(N3C[C@H](CNc4ccon4)OC3=O)cc2F)CCN1`, the MIC stood at 16 µg/mL (≈ 35.4 µM).
For `O=C(CO)N1CCN(c2c(F)cc(N3C[C@H](CNc4ccon4)OC3=O)cc2F)CCO1`, the MIC was 16 µg/mL (≈ 35.3 µM).

In a further experiment the test system is Streptococcus pneumoniae. As to the kind of experiment: Antibacterial activity against Streptococcus pneumoniae SR26207 clinical isolate assessed as growth inhibition by CLSI broth microdilution method.
Conditions: not given
Type of experiment: functional. In a few lines:
(§2)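 MIC by CLSI broth microdilution in cation-adjusted Mueller-Hinton broth; S. pneumoniae medium supplemented with 5% lysed horse blood.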
Consider `O=C(CO)N1CCN(c2c(F)cc(N3C[C@H](Cn4ccnn4)OC3=O)cc2F)CCN1`, for which the MIC stood at 0.5 µg/mL (≈ 1.14 µM).
On to `O=C(CO)N1CCN(c2c(F)cc(N3C[C@H](CNc4ccon4)OC3=O)cc2F)CCN1`, for which the MIC came to 0.125 µg/mL (≈ 0.276 µM).
Turning to `O=C(CO)N1CCN(c2c(F)cc(N3C[C@H](CNc4ccon4)OC3=O)cc2F)CCO1`, the MIC came to 0.25 µg/mL (≈ 0.551 µM).

The test system of the next experiment is Moraxella catarrhalis. As to the kind of experiment: Antibacterial activity against Moraxella catarrhalis SR26840 clinical isolate assessed as growth inhibition by CLSI broth microdilution method. The format is functional.
Conditions: not given
An outline of the steps:
as §2
`O=C(CO)N1CCN(c2c(F)cc(N3C[C@H](Cn4ccnn4)OC3=O)cc2F)CCN1`: the MIC was determined as 4 µg/mL (≈ 9.14 µM).
As for `O=C(CO)N1CCN(c2c(F)cc(N3C[C@H](CNc4ccon4)OC3=O)cc2F)CCN1`, the MIC amounted to 16 µg/mL (≈ 35.4 µM).
Turning to `O=C(CO)N1CCN(c2c(F)cc(N3C[C@H](CNc4ccon4)OC3=O)cc2F)CCO1`, the MIC came to 4 µg/mL (≈ 8.82 µM).

For another experiment, the system named is Enterococcus faecium. As to the kind of experiment: Antibacterial activity against Enterococcus faecium SR7940 clinical isolate assessed as growth inhibition by CLSI broth microdilution method. Type of experiment: functional.
Conditions: not given
In a few lines:
as §2
For the compound `O=C(CO)N1CCN(c2c(F)cc(N3C[C@H](Cn4ccnn4)OC3=O)cc2F)CCN1`, the MIC stood at 1 µg/mL (≈ 2.29 µM).
In the case of `O=C(CO)N1CCN(c2c(F)cc(N3C[C@H](CNc4ccon4)OC3=O)cc2F)CCN1`, the MIC is 1 µg/mL (≈ 2.21 µM).
On to `O=C(CO)N1CCN(c2c(F)cc(N3C[C@H](CNc4ccon4)OC3=O)cc2F)CCO1`, for which the MIC is 1 µg/mL (≈ 2.21 µM).

Another experiment deals with Enterococcus faecalis. In words: Antibacterial activity against Enterococcus faecalis SR1004 clinical isolate assessed as growth inhibition by CLSI broth microdilution method. The format is functional.
Conditions: not given
In a few lines: as §2
In the case of `O=C(CO)N1CCN(c2c(F)cc(N3C[C@H](Cn4ccnn4)OC3=O)cc2F)CCN1`, the MIC turned out to be 1 µg/mL (≈ 2.29 µM).
For `O=C(CO)N1CCN(c2c(F)cc(N3C[C@H](CNc4ccon4)OC3=O)cc2F)CCN1`, the MIC was 0.25 µg/mL (≈ 0.553 µM).
On the same count and under the same terms, the result for `O=C(CO)N1CCN(c2c(F)cc(N3C[C@H](CNc4ccon4)OC3=O)cc2F)CCO1` reads 0.5 µg/mL (≈ 1.1 µM).

In a further experiment the test system is Staphylococcus aureus. In words: Antibacterial activity against linezolid-resistant Staphylococcus aureus NRS271 assessed as growth inhibition by CLSI broth microdilution method. The format is functional.
Conditions: not given
In a few lines:
as §1
Regarding `O=C(CO)N1CCN(c2c(F)cc(N3C[C@H](Cn4ccnn4)OC3=O)cc2F)CCN1`, the MIC was determined as 16 µg/mL (≈ 36.6 µM).
Same read-out and setting: then `O=C(CO)N1CCN(c2c(F)cc(N3C[C@H](CNc4ccon4)OC3=O)cc2F)CCN1`, with 8 µg/mL (≈ 17.7 µM).
Consider `O=C(CO)N1CCN(c2c(F)cc(N3C[C@H](CNc4ccon4)OC3=O)cc2F)CCO1`, for which the MIC amounted to 8 µg/mL (≈ 17.6 µM).

A further experiment concerns Staphylococcus aureus. As to the kind of experiment: Antibacterial activity against Staphylococcus aureus Smith assessed as growth inhibition by CLSI broth microdilution method. The format is functional.
Conditions: not given
In a few lines: as §2
`O=C(CO)N1CCN(c2c(F)cc(N3C[C@H](Cn4ccnn4)OC3=O)cc2F)CCN1`: the MIC turned out to be 2 µg/mL (≈ 4.57 µM).
On to `O=C(CO)N1CCN(c2c(F)cc(N3C[C@H](CNc4ccon4)OC3=O)cc2F)CCN1`, for which the MIC was determined as 0.5 µg/mL (≈ 1.11 µM).
`O=C(CO)N1CCN(c2c(F)cc(N3C[C@H](CNc4ccon4)OC3=O)cc2F)CCO1`: the MIC is 0.5 µg/mL (≈ 1.1 µM).

Another experiment concerns Staphylococcus aureus. In words: Antibacterial activity against Staphylococcus aureus SR20549 clinical isolate assessed as growth inhibition by CLSI broth microdilution method. The format is functional.
Conditions: not given
In a few lines: as §2
Turning to `O=C(CO)N1CCN(c2c(F)cc(N3C[C@H](Cn4ccnn4)OC3=O)cc2F)CCN1`, the MIC came to 1 µg/mL (≈ 2.29 µM).
Turning to `O=C(CO)N1CCN(c2c(F)cc(N3C[C@H](CNc4ccon4)OC3=O)cc2F)CCN1`, the MIC was determined as 0.5 µg/mL (≈ 1.11 µM).
Consider `O=C(CO)N1CCN(c2c(F)cc(N3C[C@H](CNc4ccon4)OC3=O)cc2F)CCO1`, for which the MIC came to 0.25 µg/mL (≈ 0.551 µM).
